Laboratory results from ChEMBL document CHEMBL4190262, “Tuning of β-glucosidase and α-galactosidase inhibition by generation and in situ screening of a library of pyrrolidine-triazole hybrid molecules” (Eur J Med Chem, 2017).

Tests used:
[1] = biological target: Alpha-galactosidase (Coffea arabica) (UniProt Q42656); test: Inhibition of coffee beans alpha-galactosidase at 1 mM using p-nitrophenyl glycopyranoside preincubated for 5 mins followed by substrate addition measured after 20 mins by visible absorption spectroscopic method relative to control
Outline: (§1)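 Test compound at 1 mM in well. Mix: 0.01–0.5 units/mL enzyme plus 10 mM p-nitrophenyl glycopyranoside (aqueous solution), buffered to the enzyme's optimal pH. Enzyme and inhibitor preincubated 5 min at rt. Substrate then added and incubated 20 min at 37 °C. Stopped with sodium borate (pH 9.8). p-Nitrophenolate read at 405 nm. Duplicates averaged.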

[2] = Inhibition of almond beta-glucosidase using p-nitrophenyl glycopyranoside preincubated for 5 mins followed by substrate addition measured after 20 mins by visible absorption spectroscopic method; design: species or system Prunus dulcis
Outline: (§2)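 IC50 determined only for compounds giving ≥80% inhibition at 1 mM, read from plots of % inhibition versus inhibitor concentration. p-Nitrophenyl glycopyranoside substrate (10 mM solution) at the enzyme's optimal pH, with 0.01–0.5 units/mL enzyme. 5 min rt preincubation with enzyme, then 20 min at 37 °C. Borate stop (pH 9.8), absorbance at 405 nm. Duplicates averaged.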

[3] = test system: Prunus dulcis; test: Inhibition of almond beta-glucosidase at 10 uM using p-nitrophenyl glycopyranoside preincubated for 5 mins followed by substrate addition measured after 20 mins by visible absorption spectroscopic method relative to control
Outline: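 Crude click-reaction products screened in situ. Azide (final 15 mM) was reacted with each alkyne using sodium ascorbate/CuSO4 in tBuOH–H2O for 24 h at rt, then diluted with water. Tested at 10 μM per well, assuming quantitative conversion, against almond β-glucosidase at pH 5, 37 °C. p-Nitrophenyl glycoside read-out at 405 nm.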

[4] = organism: Bos taurus; test: Inhibition of bovine liver beta-glucosidase at 1 mM using p-nitrophenyl glycopyranoside preincubated for 5 mins followed by substrate addition measured after 20 mins by visible absorption spectroscopic method relative to control; outline: as §1
[5] = biological target: Alpha-galactosidase (Coffea arabica, UniProt Q42656); test: Inhibition of coffee beans alpha-galactosidase using p-nitrophenyl glycopyranoside preincubated for 5 mins followed by substrate addition measured after 20 mins by visible absorption spectroscopic method; outline: as §2
[6] = Inhibition of bovine liver beta-glucosidase using p-nitrophenyl glycopyranoside preincubated for 5 mins followed by substrate addition measured after 20 mins by visible absorption spectroscopic method; design: species or system Bos taurus; outline: as §2
[7] = biological target: T1, Alpha-galactosidase A (Homo sapiens, UniProt P06280); test: Inhibition of human lysosomal alpha-galactosidase A using 4-methylumbelliferyl-alpha-D-galactopyranoside as substrate preincubated for 45 mins followed by substrate addition measured after 30 mins by fluorescence spectroscopic method
T1 sequence (P06280 whole entry): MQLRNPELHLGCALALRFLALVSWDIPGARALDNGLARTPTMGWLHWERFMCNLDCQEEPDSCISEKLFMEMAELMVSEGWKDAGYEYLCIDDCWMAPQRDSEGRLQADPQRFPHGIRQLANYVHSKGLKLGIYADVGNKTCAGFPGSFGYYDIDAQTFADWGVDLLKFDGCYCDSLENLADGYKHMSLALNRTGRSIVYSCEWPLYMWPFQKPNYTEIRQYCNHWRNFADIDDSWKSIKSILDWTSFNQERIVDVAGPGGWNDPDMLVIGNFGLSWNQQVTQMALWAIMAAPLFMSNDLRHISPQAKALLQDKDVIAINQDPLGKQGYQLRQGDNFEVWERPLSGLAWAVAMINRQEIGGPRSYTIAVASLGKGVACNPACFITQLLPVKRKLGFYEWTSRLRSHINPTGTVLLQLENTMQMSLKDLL
Outline: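 Enzyme in 100 mM McIlvaine buffer pH 5.2 with 0.25% sodium taurocholate and 0.1% Triton X-100, with inhibitor. Preincubated at 0 °C for 45 min, then started with 3 mM 4-methylumbelliferyl glycoside substrate solution and incubated 30 min at 37 °C. Stopped with 400 mM glycine-NaOH pH 10.6. 4-Methylumbelliferone fluorescence read at ex 362/em 450 nm.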

[8] = Selectivity ratio of IC50 for human lysosomal alpha-galactosidase A to IC50 for coffee beans alpha-galactosidase

Alpha-galactosidase (Coffea arabica), sequence (Q42656 16-378 limits assumed): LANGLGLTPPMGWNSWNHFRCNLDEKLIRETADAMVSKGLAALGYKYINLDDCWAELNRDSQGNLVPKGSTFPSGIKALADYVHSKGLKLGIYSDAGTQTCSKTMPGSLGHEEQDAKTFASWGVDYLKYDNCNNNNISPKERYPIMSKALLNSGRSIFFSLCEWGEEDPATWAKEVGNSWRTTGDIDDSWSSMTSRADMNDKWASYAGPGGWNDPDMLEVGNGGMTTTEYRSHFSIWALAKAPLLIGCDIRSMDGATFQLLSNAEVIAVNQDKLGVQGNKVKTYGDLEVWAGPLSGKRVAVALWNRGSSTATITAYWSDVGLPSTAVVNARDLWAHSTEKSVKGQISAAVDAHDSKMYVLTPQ
Alpha-galactosidase, sequence (Q42656 whole entry): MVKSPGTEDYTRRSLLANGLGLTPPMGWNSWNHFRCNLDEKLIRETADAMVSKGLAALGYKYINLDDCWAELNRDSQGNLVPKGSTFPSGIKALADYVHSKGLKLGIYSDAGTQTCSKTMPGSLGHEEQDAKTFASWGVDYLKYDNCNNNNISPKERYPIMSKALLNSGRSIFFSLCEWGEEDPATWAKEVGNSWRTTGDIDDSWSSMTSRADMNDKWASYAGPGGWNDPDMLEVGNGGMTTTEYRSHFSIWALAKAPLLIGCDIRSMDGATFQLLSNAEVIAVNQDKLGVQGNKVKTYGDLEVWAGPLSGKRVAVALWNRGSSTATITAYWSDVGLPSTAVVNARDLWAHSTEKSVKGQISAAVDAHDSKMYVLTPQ

inhibition [1] [%] | IC50 [2] [µM] | inhibition [3] [%] | inhibition [4] [%] | IC50 [5] [µM] | IC50 [6] [µM] | IC50 [7] [µM] | Ratio IC50 [8] | SMILES
< 50 | 8 | 72 | < 50 | – | – | – | – | O[C@@H]1[C@H](O)CN[C@H]1Cn1cc(-c2ccccc2)nn1
– | – | – | – | 14 | 240 | 171 | 10 | O[C@@H]1[C@H](O)CN[C@@H]1Cn1cc(-c2ccccc2)nn1
